≈ marks a conversion by molar mass, not a printed value.
Legend:
Format in all cases: functional
Enterococcus faecalis [1] = assay: Antibacterial activity against Enterococcus faecalis assessed as resistant isolates by CLSI broth microdilution method
Staphylococcus aureus [2] = assay: Antibacterial activity against Methicillin-resistant Staphylococcus aureus assessed as resistant isolates by CLSI broth microdilution method
[3] = tested on: Streptococcus sp. 'group B'; assay: Antibacterial activity against Beta-hemolytic Streptococcus group B by CLSI broth microdilution method
In short: (§1)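 Clinical isolates from skin/soft tissue, bloodstream and respiratory specimens were tested by broth microdilution per CLSI M7-A7 and M100-S18, with quality controls. Values are the number of isolates inhibited at each concentration, or MIC / percent susceptible. Highest concentration tested was 8 µg/ml for iclaprim and trimethoprim-sulfamethoxazole, and 64 µg/ml for trimethoprim.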

[4] = tested on: Streptococcus sp. 'group A'; assay: Antibacterial activity against Beta-hemolytic Streptococcus group A by CLSI broth microdilution method; in short: as §1
Enterococcus faecium [5] = assay: Antibacterial activity against Enterococcus faecium assessed as resistant isolates by CLSI broth microdilution method
Staphylococcus aureus [6] = assay: Antibacterial activity against Methicillin-sensitive Staphylococcus aureus by CLSI broth microdilution method
Enterococcus faecalis [7] = assay: Antibacterial activity against Enterococcus faecalis assessed as susceptible isolates by CLSI broth microdilution method
Staphylococcus aureus [8] = assay: Antibacterial activity against Methicillin-sensitive Staphylococcus aureus assessed as resistant isolates by CLSI broth microdilution method
[9] = tested on: Streptococcus sp. 'group A'; assay: Antibacterial activity against Beta-hemolytic Streptococcus group A assessed as susceptible isolates by CLSI broth microdilution method; in short: as §1
Staphylococcus aureus [10] = assay: Antibacterial activity against Methicillin-resistant Staphylococcus aureus assessed as susceptible isolates by CLSI broth microdilution method
Enterococcus faecium [11] = assay: Antibacterial activity against Enterococcus faecium assessed as susceptible isolates by CLSI broth microdilution method
Enterococcus faecalis [12] = assay: Antibacterial activity against Enterococcus faecalis by CLSI broth microdilution method
[13] = tested on: Streptococcus sp. 'group B'; assay: Antibacterial activity against Beta-hemolytic Streptococcus group B assessed as susceptible isolates by CLSI broth microdilution method; in short: as §1
Enterococcus faecium [14] = assay: Antibacterial activity against Enterococcus faecium by CLSI broth microdilution method
Staphylococcus aureus [15] = assay: Antibacterial activity against Methicillin-sensitive Staphylococcus aureus assessed as susceptible isolates by CLSI broth microdilution method
Staphylococcus aureus [16] = assay: Antibacterial activity against Methicillin-resistant Staphylococcus aureus by CLSI broth microdilution method
[17] = tested on: Streptococcus sp. 'group B'; assay: Antibacterial activity against Beta-hemolytic Streptococcus group B assessed as resistant isolates by CLSI broth microdilution method
In short: (§2)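 Recent clinical isolates from skin/soft tissue, bloodstream and respiratory specimens. Tested by broth microdilution per CLSI M7-A7 and M100-S18, with the appropriate quality controls. The thymidine content of the test medium was assessed to rule out artifactual inhibition.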

[18] = tested on: Streptococcus sp. 'group A'; assay: Antibacterial activity against Beta-hemolytic Streptococcus group A assessed as resistant isolates by CLSI broth microdilution method; in short: as §2

SMILES | Activity (Enterococcus faecalis [1]) | Activity (Staphylococcus aureus [2]) | MIC50 [3] | MIC90 [3] | MIC [4] | MIC50 [4] | MIC90 [4] | Activity (Enterococcus faecium [5]) | MIC50 (Staphylococcus aureus [6]) | MIC90 (Staphylococcus aureus [6]) | Activity (Enterococcus faecalis [7]) | Activity (Staphylococcus aureus [8]) | Activity [9] | Activity (Enterococcus faecium [11]) | MIC50 (Enterococcus faecalis [12]) | MIC90 (Enterococcus faecalis [12]) | Activity [13] | MIC50 (Enterococcus faecium [14]) | MIC90 (Enterococcus faecium [14]) | Activity (Staphylococcus aureus [15]) | further results
CN[C@H](CC(C)C)C(=O)N[C@H]1C(=O)N[C@@H](CC(N)=O)C(=O)N[C@H]2C(=O)N[C@H]3C(=O)N[C@H](C(=O)N[C@H](C(=O)O)c4cc(O)cc(O)c4-c4cc3ccc4O)[C@H](O)c3ccc(c(Cl)c3)Oc3cc2cc(c3O[C@@H]2O[C@H](CO)[C@@H](O)[C@H](O)[C@H]2O[C@H]2C[C@](C)(N)[C@H](O)[C@H](C)O2)Oc2ccc(cc2Cl)[C@H]1O [VANCOMYCIN] | 1.9% | 0% | ≤ 0.5 mg/L | ≤ 0.5 mg/L | ≤ 0.5 mg/L | ≤ 0.5 mg/L | ≤ 0.5 mg/L | 43.2% | 1 mg/L (≈ 0.69 µM) | 1 mg/L (≈ 0.69 µM) | 97.7% | 0% | 100% | 55.8% | 1 mg/L (≈ 0.69 µM) | 2 mg/L (≈ 1.38 µM) | 100% | 1 mg/L (≈ 0.69 µM) | > 16 mg/L | 100% | MIC [3]: ≤ 0.5 mg/L; Activity (Staphylococcus aureus [10]): 100%; MIC50 (Staphylococcus aureus [16]): 1 mg/L (≈ 0.69 µM); MIC90 (Staphylococcus aureus [16]): 1 mg/L (≈ 0.69 µM)
CCC[C@@H]1C[C@@H](C(=O)N[C@@H]([C@H]2O[C@H](SC)[C@H](O)[C@@H](O)[C@H]2O)[C@H](C)Cl)N(C)C1 [CLINDAMYCIN] |  | 47% | ≤ 0.12 mg/L | > 4 mg/L | ≤ 0.12 mg/L | ≤ 0.12 mg/L | ≤ 0.12 mg/L |  | ≤ 0.12 mg/L | ≤ 0.12 mg/L |  | 3.4% | 96.4% |  | > 4 mg/L | > 4 mg/L | 88.7% | > 4 mg/L | > 4 mg/L | 96.4% | Activity [17]: 10.3%; MIC [3]: ≤ 0.12 mg/L; Activity [18]: 3.3%; Activity (Staphylococcus aureus [10]): 52.7%; MIC90 (Staphylococcus aureus [16]): > 4 mg/L
CC(=O)NC[C@H]1CN(c2ccc(N3CCOCC3)c(F)c2)C(=O)O1 [LINEZOLID] | 0% |  | 1 mg/L (≈ 2.96 µM) | 1 mg/L (≈ 2.96 µM) |  | 1 mg/L (≈ 2.96 µM) | 1 mg/L (≈ 2.96 µM) | 0.7% | 2 mg/L (≈ 5.93 µM) | 2 mg/L (≈ 5.93 µM) | 100% |  | 100% | 99.3% | 1 mg/L (≈ 2.96 µM) | 2 mg/L (≈ 5.93 µM) | 100% | 1 mg/L (≈ 2.96 µM) | 2 mg/L (≈ 5.93 µM) | 100% | MIC50 (Staphylococcus aureus [16]): 2 mg/L (≈ 5.93 µM); MIC90 (Staphylococcus aureus [16]): 2 mg/L (≈ 5.93 µM)
CN(C)[C@@H]1C(O)=C(C(N)=O)C(=O)[C@@]2(O)C(O)=C3C(=O)c4c(O)cccc4[C@@](C)(O)[C@H]3C[C@@H]12 [TETRACYCLINE] | 71.3% | 12.8% | > 16 mg/L | > 16 mg/L | ≤ 0.5 mg/L | ≤ 0.5 mg/L | ≤ 0.5 mg/L | 32% | ≤ 0.5 mg/L | ≤ 0.5 mg/L | 28.4% | 4% | 90.2% | 67.3% | > 16 mg/L | > 16 mg/L | 21.6% | ≤ 0.5 mg/L | > 16 mg/L | 95.8% | Activity [17]: 77.9%; Activity [18]: 9.6%; Activity (Staphylococcus aureus [10]): 86.5%; MIC (Enterococcus faecium [14]): ≤ 0.5 mg/L; MIC90 (Staphylococcus aureus [16]): > 16 mg/L
CC[C@H]1OC(=O)[C@H](C)[C@@H](O[C@H]2C[C@@](C)(OC)[C@@H](O)[C@H](C)O2)[C@H](C)[C@@H](O[C@@H]2O[C@H](C)C[C@H](N(C)C)[C@H]2O)[C@](C)(O)C[C@@H](C)C(=O)[C@H](C)[C@@H](O)[C@]1(C)O [ERYTHROMYCIN] | 52.9% | 84.3% | ≤ 0.12 mg/L | > 4 mg/L | ≤ 0.12 mg/L | ≤ 0.12 mg/L | > 4 mg/L | 84.5% | 0.25 mg/L (≈ 0.341 µM) | > 4 mg/L | 13.5% | 21.1% |  | 3% | > 4 mg/L | > 4 mg/L | 73% | > 4 mg/L | > 4 mg/L | 77.9% | Activity [17]: 26%; Activity [18]: 16.1%; Activity (Staphylococcus aureus [10]): 14.6%; MIC50 (Staphylococcus aureus [16]): > 4 mg/L
CC1(C)S[C@@H]2[C@H](NC(=O)Cc3ccccc3)C(=O)N2[C@H]1C(=O)O [PENICILLIN G] |  |  | ≤ 0.06 mg/L | ≤ 0.06 mg/L | ≤ 0.06 mg/L | ≤ 0.06 mg/L | ≤ 0.06 mg/L |  |  |  |  |  | 100% |  |  |  | 100% |  |  |  | MIC [3]: ≤ 0.06 mg/L
C[C@H]1COc2c(N3CCN(C)CC3)c(F)cc3c(=O)c(C(=O)O)cn1c23.C[C@H]1COc2c(N3CCN(C)CC3)c(F)cc3c(=O)c(C(=O)O)cn1c23.O [LEVOFLOXACIN] | 34.2% | 82.4% | 0.5 mg/L | 1 mg/L |  | 0.5 mg/L | 1 mg/L | 82.2% | 0.25 mg/L | 0.5 mg/L | 65.2% | 5.6% |  | 14.2% | 1 mg/L | > 4 mg/L | 99.5% | > 4 mg/L | > 4 mg/L | 94.2% | Activity [17]: 0.5%; Activity [18]: 0%; Activity (Staphylococcus aureus [10]): 16.8%; MIC50 (Staphylococcus aureus [16]): > 4 mg/L; MIC90 (Staphylococcus aureus [16]): > 4 mg/L
CC1(C)S[C@@H]2[C@H](NC(=O)[C@H](N)c3ccccc3)C(=O)N2[C@H]1C(=O)O [AMPICILLIN] | 0% |  |  |  |  |  |  | 88.1% |  |  | 100% |  |  | 11.9% | ≤ 4 mg/L | ≤ 4 mg/L |  | > 16 mg/L | > 16 mg/L |  | MIC (Enterococcus faecalis [12]): ≤ 4 mg/L
